Assays:
[1] = biological target: T1, Solute carrier family 22 member 1 (Homo sapiens, UniProt O15245); assay: (§1) Inhibition of human OCT1 expressed in HEK293 cells assessed as decrease in uptake of ASP+ after 2 mins by fluorescence assay; format: cell-based
T1 sequence (O15245 whole entry): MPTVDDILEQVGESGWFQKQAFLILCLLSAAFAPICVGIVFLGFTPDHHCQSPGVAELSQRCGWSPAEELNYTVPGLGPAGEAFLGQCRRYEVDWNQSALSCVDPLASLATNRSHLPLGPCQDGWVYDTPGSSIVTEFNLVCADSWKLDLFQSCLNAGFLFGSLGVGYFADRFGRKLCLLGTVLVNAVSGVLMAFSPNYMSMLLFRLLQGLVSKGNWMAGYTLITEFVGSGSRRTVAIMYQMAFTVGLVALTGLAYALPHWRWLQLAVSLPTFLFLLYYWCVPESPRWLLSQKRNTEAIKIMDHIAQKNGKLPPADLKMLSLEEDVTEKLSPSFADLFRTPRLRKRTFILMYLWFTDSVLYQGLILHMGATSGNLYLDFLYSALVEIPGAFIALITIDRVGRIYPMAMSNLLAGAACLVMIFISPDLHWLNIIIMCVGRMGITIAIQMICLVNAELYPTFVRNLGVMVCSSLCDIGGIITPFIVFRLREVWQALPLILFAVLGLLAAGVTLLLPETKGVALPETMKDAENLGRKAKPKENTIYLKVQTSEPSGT
Summary of the method: (§2)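 Human OCT1-overexpressing HEK-293 cells (48 h growth, ~90% confluent) were incubated 2 min at 37°C in HBSS with 2 µM ASP+ and serially diluted inhibitor. IC50 was obtained by curve fitting.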

OCT1 (SLC22A1) = biological target: T2, OCT1 (SLC22A1) (Homo sapiens, UniProt O15245); assay: as §1; format: cell-based; details: human, HEK293 cells that express human OCT1, probe ASP+; summary of the method: as §2
T2 sequence (O15245 whole entry): T1 sequence (O15245 whole entry)

[2] = biological target: T1, Solute carrier family 22 member 1; assay: Ratio of Kii for human OCT1-ASP+-inhibitor complex to Kis for human OCT1-inhibitor complex by Lineweaver-Burk plot analysis
[3] = biological target: T1, Solute carrier family 22 member 1; assay: Competitive inhibition of human OCT1 expressed in HEK293 cells assessed as decrease in uptake of ASP+ after 2 mins by Lineweaver-Burk plot analysis; format: cell-based; details: hek293, 2 min
Summary of the method: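 HEK-293 cells stably overexpressing human OCT1 (kept in DMEM, 10% FBS, 75 µg/ml hygromycin B) were grown 48 h to ~90% confluence. They were exposed for 2 min at 37°C to HBSS with serial dilutions of ASP+ plus inhibitor at 4 fixed concentrations. Fluorescence was read at ex 485/em 585 nm. Reciprocal uptake at each inhibitor level was fitted by linear regression.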

[4] = biological target: T1, Solute carrier family 22 member 1; assay: Competitive inhibition of human OCT1 expressed in HEK293 cells assessed as decrease in uptake of ASP+ after 2 mins by Lineweaver-Burk plot analysis; details: hek293, 2 min
[5] = biological target: T1, Solute carrier family 22 member 1; assay: Inhibition of human OCT1 expressed in HEK293 cells assessed as decrease in uptake of YM155 after 1 min

Row | SMILES | IC50 [1] [µM] | also measured
1 | Oc1c(Cl)cc(Cl)cc1Sc1cc(Cl)cc(Cl)c1O [BITHIONOL] | 2.23 | –
2 | Clc1ccc(C(OCCN2CCCCC2)c2ccccc2)cc1 (centres undefined) [CLOPERASTINE] | 14.9 | –
3 | Cc1ncc(C[n+]2csc(CCO)c2C)c(N)n1 [THIAMINE ION] | 4350 | inhibition at 2 min (OCT1 (SLC22A1)): -1.5%; Ratio [2]: 95.6
4 | CC(CCc1ccc(O)cc1)NCCc1ccc(O)c(O)c1 (centres undefined) [DOBUTAMINE] | 4.17 | –
5 | CCN(CC)CCNC(=O)c1c(C)[nH]c(/C=C2\C(=O)Nc3ccc(F)cc32)c1C [SUNITINIB] | 6.1 | –
6 | CC(=O)N1CCN(c2ccc(OCC3COC(Cn4ccnc4)(c4ccc(Cl)cc4Cl)O3)cc2)CC1 (centres undefined) [KETOCONAZOLE] | 2.6 | –
7 | Clc1cccc(Cl)c1N=C1NCCN1 [CLONIDINE] | 19 | –
8 | Cc1cc(C(C#N)c2ccc(Cl)cc2)c(Cl)cc1NC(=O)c1cc(I)cc(I)c1O (centres undefined) [CLOSANTEL] | 3 | –
9 | COc1ccc2c(c1)[C@]13CCCC[C@@H]1[C@H](C2)N(C)CC3 [DEXTROMETHORPHAN] | 10.5 | –
10 | COc1ccccc1OCCNCC(O)COc1cccc2[nH]c3ccccc3c12 (centres undefined) [CARVEDILOL] | 3.4 to 3.43 | –
11 | CCN(CC)C(C)CN1c2ccccc2Sc2ccccc21 (centres undefined) [ETHOPROPAZINE] | 20.5 | inhibition (INH) [3]: Active; inhibition (INH) [4]: Active
12 | COc1cc2nc(N(C)CCCNC(=O)C3CCCO3)nc(N)c2cc1OC (centres undefined) [ALFUZOSIN] | 14.9 | –
13 | Oc1ccc(Cl)cc1Cc1cc(Cl)ccc1O [DICHLOROPHEN] | 8.41 | –
14 | Nc1c2c(nc3ccccc13)CCCC2 [TACRINE] | 21.7 | inhibition (INH) [3]: Active; inhibition (INH) [4]: Active
15 | CCN(CC)CCNC(C(=O)OCCC(C)C)c1ccccc1 (centres undefined) [CAMYLOFIN] | 9.12 | –
16 | CN(C)CCCN1c2ccccc2CCc2ccccc21 [IMIPRAMINE] | 7.95 | –
17 | CN(C)CCC=C1c2ccccc2COc2ccccc21 [DOXEPIN] | 11.2 | –
18 | CCN(CC)CCOCCOC(=O)C1(c2ccccc2)CCCC1 [CARBETAPENTANE] | 1.55 to 1.6 | –
19 | CCc1nc(N)nc(N)c1-c1ccc(Cl)cc1 [PYRIMETHAMINE] | 13.6 | –
20 | CCCNCC(O)COc1ccccc1C(=O)CCc1ccccc1 (centres undefined) [PROPAFENONE] | 15.5 | –
21 | Clc1ccccc1C(c1ccccc1)(c1ccccc1)n1ccnc1 [CLOTRIMAZOLE] | 12 | –
22 | N=C(N)N/N=C/c1c(Cl)cccc1Cl [GUANABENZ] | 4.85 | –
23 | CN/C(=N/CCSCc1nc[nH]c1C)NC#N [CIMETIDINE] | – | inhibition at 2 min (OCT1 (SLC22A1)): 4.13%; IC50 [5]: 149 µM
24 | CNCCCN1c2ccccc2CCc2ccccc21 [DESIPRAMINE] | 9.18 | –
25 | COC1=CC(=O)C[C@@H](C)[C@]12Oc1c(Cl)c(OC)cc(OC)c1C2=O [GRISEOFULVIN] | 7.3 | –
26 | c1ccc(CC2NCCc3ccccc32)cc1 (centres undefined) | 82.1 | inhibition (INH) [3]: Active
